Test results as given in ChEMBL document CHEMBL3826882, “Discovery of 1-((2R,4aR,6R,7R,7aR)-2-Isopropoxy-2-oxidodihydro-4H,6H-spiro[furo[3,2-d][1,3,2]dioxaphosphinine-7,2'-oxetan]-6-yl)pyrimidine-2,4(1H,3H)-dione (JNJ-54257099), a 3'-5'-Cyclic Phosphate Ester Prodrug of 2'-Deoxy-2'-Spirooxetane Uridine Triphosphate Useful for HCV Inhibition” (J Med Chem, 2016).

What was measured:
Hepatocyte [1] = assay: Prodrug conversion in human primary hepatocytes assessed as 2'-deoxy-2'-spirooxetane uridine triphosphate level per million cells at 2 uM after 4 hrs using radiolabelled compound by LC-MS/MS analysis; type: ADME, cell-based
In short: (§1)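 Study A: fresh primary hepatocyte cultures from mouse, rat, dog and human incubated with tritiated prodrug at 2 or 62.5 µM for 4 or 24 h. Triphosphate in cell lysates reported as pmol/million hepatocytes. Duplicate or single measurements.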

Hepatocyte [2] = assay: Prodrug conversion in mouse primary hepatocytes assessed as 2'-deoxy-2'-spirooxetane uridine triphosphate level per million cells at 2 uM after 4 hrs using radiolabelled compound by LC-MS/MS analysis; type: ADME, cell-based; in short: as §1
[3] = Prodrug conversion in dog primary hepatocytes assessed as 2'-deoxy-2'-spirooxetane uridine triphosphate level per million cells at 2 uM after 4 hrs using radiolabelled compound by LC-MS/MS analysis; type: ADME, cell-based, Canis lupus familiaris, Hepatocyte; in short: as §1
Hepatocyte [4] = assay: Prodrug conversion in human primary hepatocytes assessed as 2'-deoxy-2'-spirooxetane uridine triphosphate level per million cells at 62.5 uM after 24 hrs using radiolabelled compound by LC-MS/MS analysis; type: ADME, cell-based; in short: as §1
Hepatocyte [5] = assay: Stability in mouse primary hepatocyte supernatant assessed as parent compound level at 2 uM after 4 to 24 hrs using radiolabeled compound by HPLC analysis; type: ADME, cell-based; conditions: hepatocytes
[6] = Stability in dog primary hepatocyte supernatant assessed as parent compound level at 2 uM after 4 to 24 hrs using radiolabeled compound by HPLC analysis; type: ADME, cell-based, Canis lupus familiaris; conditions: hepatocytes
In short: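 Fresh primary hepatocyte cultures incubated with tritiated prodrug (5'-[3H]) at 2 and 62.5 µM for 4 and 24 h. Supernatants taken after protein precipitation and profiled by HPLC with radioactivity detection. Cell lysates profiled for metabolites by radio-LC. Cyclic monophosphate also measured by LC/MS/MS.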

[7] = Half life in mouse plasma at 50 mg/kg, po; type: ADME, organism-based
In short: (§2)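 Single oral dose of 50 mg/kg in 20% HP-β-cyclodextrin. Prodrug and triphosphate measured in plasma and liver over time (tlast 6–30 h). Half-life, Cmax, tmax and AUC0-last derived; liver/plasma ratio taken from AUC0-last. Prodrug data pooled from two independent studies.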

Liver [8] = assay: Tlast in dog liver at 50 mg/kg, po; type: ADME, organism-based, Canis lupus familiaris; conditions: in vivo
In short: (§3)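 Single oral dose of 50 mg/kg formulated in 20% HP-β-cyclodextrin. Prodrug and its triphosphate were measured in plasma and liver (ng/mL or ng/g) over time, and Cmax, tmax, AUC, tlast and t1/2 were derived. For some analytes, data from two independent studies are reported.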

Liver [9] = assay: Tmax in rat liver assessed as 2'-deoxy-2'-spirooxetane uridine triphosphate at 50 mg/kg, po; type: ADME, organism-based; conditions: in vivo; in short: as §3
[10] = Tmax in dog plasma at 50 mg/kg, po; type: ADME, organism-based, Canis lupus familiaris; in short: as §3
Hepatocyte [11] = assay: Prodrug conversion in rat cryopreserved hepatocytes assessed as 2'-deoxy-2'-spirooxetane uridine triphosphate level per million cells at 10 uM after 8 hrs by LC-MS/MS analysis; type: ADME, cell-based
In short: (§4)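 Plated cryopreserved hepatocytes (study B) incubated with 10 µM unlabeled prodrug for 2, 8 or 24 h. Triphosphate measured in cell lysates and expressed as pmol/million hepatocytes. Quantification limit 2 ng/10^6 cells.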

Hepatocyte [12] = assay: Prodrug conversion in rat primary hepatocytes assessed as 2'-deoxy-2'-spirooxetane uridine triphosphate formation measured at 2 hrs by LC-MS/MS analysis; type: ADME, cell-based
In short: (§5)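 Hepatocyte primary cultures followed over time for triphosphate formation in cell lysates: rat and mouse up to 24 h, human up to 96 h.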

Hepatocyte [13] = assay: Prodrug conversion in rat cryopreserved hepatocytes assessed as 2'-deoxy-2'-spirooxetane uridine triphosphate level per million cells at 10 uM after 2 hrs by LC-MS/MS analysis; type: ADME, cell-based; in short: as §4
Liver [14] = assay: Tlast in mouse liver assessed as 2'-deoxy-2'-spirooxetane uridine triphosphate at 50 mg/kg, po; type: ADME, organism-based; conditions: in vivo; in short: as §3
Liver [15] = assay: Tmax in dog liver assessed as 2'-deoxy-2'-spirooxetane uridine triphosphate at 50 mg/kg, po; type: ADME, organism-based, Canis lupus familiaris; conditions: in vivo; in short: as §3
Hepatocyte [16] = assay: Prodrug conversion in mouse cryopreserved hepatocytes assessed as 2'-deoxy-2'-spirooxetane uridine triphosphate level per million cells at 10 uM after 8 hrs by LC-MS/MS analysis; type: ADME, cell-based; in short: as §4
Hepatocyte [17] = assay: Drug metabolism in human hepatocytes assessed as ((4R,5R,7R,8R)-5-(2,4-dioxo-3,4-dihydropyrimidin-1(2H)-yl)-8-hydroxy-1,6-dioxaspiro[3.4]octan-7-yl)methyl dihydrogen phosphate formation in presence of CYP2C8 and CYP2C9 inhibitor montelukast by LC-MS/MS analysis; type: ADME, cell-based
Hepatitis C virus [18] = assay: Antiviral activity against HCV genotype 3a infected in homozygous cDNA-uPA chimeric SCID mouse bearing humanized hepatocytes assessed as reduction in HCV RNA level in serum administered through oral gavage once daily for 7 days by RT-PCR method; type: functional, organism-based; conditions: Hepacivirus hominis, Hepatocyte
In short: (§6)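 Male chimeric SCID cDNA-uPA+/+ mice with human hepatocyte liver (≥70% replacement by blood human albumin) and serum HCV RNA >1.0×10^6 copies/mL the week before dosing. Oral gavage for 7 days in 20% HP-β-CD, 50-200 mg/kg QD or BID. Serum sampled pre-dose on days 1, 2, 3, 5 and 7. Real-time PCR; mean change in log10 copies/mL, day 7 vs day 1 pre-dose.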

Hepatocyte [19] = assay: Prodrug conversion in human hepatocytes assessed as 2'-deoxy-2'-spirooxetane uridine triphosphate formation in presence of CYP2C8 and CYP2C9 inhibitor montelukast by LC-MS/MS analysis; type: ADME, cell-based
[20] = Cytotoxicity against human HuH7-CMV-Luc cells assessed as reduction in cell proliferation after 3 days by 5-bromo-2'-deoxyuridine incorporation assay; type: cell-based, Huh-7
In short: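 Huh7 cells at 1,500 cells/well, five serial compound dilutions in triplicate, 3 days of incubation. Proliferation was quantified as BrdU incorporation into DNA by ELISA.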

Liver [21] = assay: Half life in rat liver assessed as 2'-deoxy-2'-spirooxetane uridine triphosphate at 50 mg/kg, po; type: ADME, organism-based; conditions: in vivo; in short: as §2
Hepatocyte [22] = assay: Prodrug conversion in human primary hepatocytes assessed as 2'-deoxy-2'-spirooxetane uridine triphosphate formation measured at 8 hrs by LC-MS/MS analysis; type: ADME, cell-based; in short: as §5
Hepatitis C virus [23] = assay: Antiviral activity against HCV genotype 1a infected in homozygous cDNA-uPA chimeric SCID mouse bearing humanized hepatocytes assessed as change in HCV RNA level in serum at 100 mg/kg, po qd administered through gavage for 7 days by RT-PCR method; type: functional, Hepacivirus hominis, subtype 1a, Hepatocyte; in short: as §6
Hepatocyte [24] = assay: Prodrug conversion in human cryopreserved hepatocytes assessed as 2'-deoxy-2'-spirooxetane uridine triphosphate level per million cells at 10 uM after 2 hrs by LC-MS/MS analysis; type: ADME, cell-based; in short: as §4
Hepatocyte [25] = assay: Prodrug conversion in human cryopreserved hepatocytes assessed as 2'-deoxy-2'-spirooxetane uridine triphosphate level per million cells at 10 uM after 24 hrs by LC-MS/MS analysis; type: ADME, cell-based; in short: as §4

`[3H]C1O[P@](=O)(OC(C)C)O[C@@H]2[C@@H]1O[C@@H](n1ccc(=O)[nH]c1=O)[C@@]21CCO1` (stereo not given in full) showed a Drug metabolism (Hepatocyte [1]) of 0.023 pmol, a Drug metabolism (Hepatocyte [2]) of 0.063 pmol and a Drug metabolism [3] of 0.005 pmol. The Drug metabolism (Hepatocyte [4]) was 0.38 pmol, the Stability (Hepatocyte [5]) was “Stable” and the Stability [6] was “Stable”.
For `CC(C)O[P@@]1(=O)OC[C@H]2O[C@@H](n3ccc(=O)[nH]c3=O)[C@@]3(CCO3)[C@@H]2O1`, the half-life [7] was 4.4 h, the Tlast (Liver [8]) was 24 h and the Tmax (Liver [9]) was 4 h. The Tmax [10] was 1.5 h, the Drug metabolism (Hepatocyte [11]) was 0.308 pmol and the Drug metabolism (Hepatocyte [12]) was “metabolite_detected”. The Drug metabolism (Hepatocyte [13]) was 0.181 pmol, the Tlast (Liver [14]) was 24 h and the Tmax (Liver [15]) was 4 h. For the same compound, the Drug metabolism (Hepatocyte [16]) was 0.95 pmol, the Drug metabolism (Hepatocyte [17]) was “metabolite_detected” and the Activity (Hepatitis C virus [18]) was “Dose-dependent effect”. The Drug metabolism (Hepatocyte [19]) was “metabolite_detected”, the CC50 at 72 h [20] was > 100 µM and the t1/2 (Liver [21]) was 5.8 h. For the same compound, the Drug metabolism (Hepatocyte [22]) was “metabolite_detected”, the Activity (Hepatitis C virus [23]) was -0.83 and the Drug metabolism (Hepatocyte [24]) was 0.087 pmol. For the same compound, the Drug metabolism (Hepatocyte [25]) was 0.151 pmol.
